Reference: ChEMBL document CHEMBL1124337, “Structure-activity relationships in prazosin-related compounds. Effect of replacing a piperazine ring with an alkanediamine moiety on alpha 1-adrenoreceptor blocking activity” (J Med Chem, 1989)

What was measured:
[1] = molecular target: Adrenergic receptor alpha-1 (Rattus norvegicus) (UniProt P15823+P23944+P43140); assay: Selectivity ratio is the antilog of the difference between pA2 at alpha-1 and alpha-2 adrenergic receptors
In short: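 Ratio calculated as the antilog of the difference between the pA2 values from the norepinephrine (α1, epididymal vas deferens) and clonidine (α2, field-stimulated vas deferens) Schild analyses in rat tissue.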

[2] = molecular target: T1, Adrenergic receptor alpha-2 (Rattus norvegicus, UniProt P22086+P19328+P22909); assay: Compound evaluated for antagonist activity to alpha-2 adrenergic receptor in a competitive assay against clonidine in rat vas deferences; format: functional
T1 sequence (P22086 whole entry): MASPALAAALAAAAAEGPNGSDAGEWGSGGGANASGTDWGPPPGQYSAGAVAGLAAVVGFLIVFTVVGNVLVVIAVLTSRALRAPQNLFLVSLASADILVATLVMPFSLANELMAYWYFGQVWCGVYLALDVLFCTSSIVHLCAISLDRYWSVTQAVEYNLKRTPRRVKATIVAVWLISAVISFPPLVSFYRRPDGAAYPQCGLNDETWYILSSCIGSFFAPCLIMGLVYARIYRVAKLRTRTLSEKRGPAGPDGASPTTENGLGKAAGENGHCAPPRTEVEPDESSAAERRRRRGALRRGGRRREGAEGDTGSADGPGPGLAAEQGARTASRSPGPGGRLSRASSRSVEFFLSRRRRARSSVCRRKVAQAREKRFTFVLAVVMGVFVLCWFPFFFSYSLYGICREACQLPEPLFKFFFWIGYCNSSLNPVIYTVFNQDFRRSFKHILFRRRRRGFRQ
T1 sequence (P19328 whole entry): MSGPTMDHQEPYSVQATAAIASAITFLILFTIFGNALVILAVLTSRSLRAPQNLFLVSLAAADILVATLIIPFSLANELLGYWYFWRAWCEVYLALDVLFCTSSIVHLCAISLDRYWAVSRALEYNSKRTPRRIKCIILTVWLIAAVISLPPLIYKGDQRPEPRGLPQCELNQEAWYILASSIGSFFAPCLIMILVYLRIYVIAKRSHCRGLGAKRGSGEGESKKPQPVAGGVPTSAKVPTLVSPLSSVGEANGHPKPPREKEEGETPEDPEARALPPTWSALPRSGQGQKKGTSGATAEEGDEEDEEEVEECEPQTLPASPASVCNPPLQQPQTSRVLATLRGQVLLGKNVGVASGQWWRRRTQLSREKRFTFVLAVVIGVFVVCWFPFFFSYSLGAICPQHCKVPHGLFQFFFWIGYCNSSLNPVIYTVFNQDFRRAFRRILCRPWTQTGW
T1 sequence (P22909 whole entry): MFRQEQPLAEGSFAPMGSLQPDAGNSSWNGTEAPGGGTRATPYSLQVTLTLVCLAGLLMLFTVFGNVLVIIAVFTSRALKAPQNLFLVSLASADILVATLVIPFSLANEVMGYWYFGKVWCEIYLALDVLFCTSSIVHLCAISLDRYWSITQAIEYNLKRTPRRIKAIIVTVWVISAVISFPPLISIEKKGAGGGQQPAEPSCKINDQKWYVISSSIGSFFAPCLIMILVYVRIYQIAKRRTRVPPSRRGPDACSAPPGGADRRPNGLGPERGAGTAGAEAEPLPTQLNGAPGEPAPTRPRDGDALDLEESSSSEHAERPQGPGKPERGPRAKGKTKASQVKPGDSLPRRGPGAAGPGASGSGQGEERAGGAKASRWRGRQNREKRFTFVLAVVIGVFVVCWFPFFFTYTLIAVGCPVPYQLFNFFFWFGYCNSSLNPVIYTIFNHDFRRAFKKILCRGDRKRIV
In short: (§1)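 Male albino rat (175–200 g) vas deferens in 20 mL Krebs baths containing propranolol 1 μM and cocaine 10 μM, loading tension 0.5–0.8 g. Field stimulation at 0.1 Hz, 3-ms pulses, fixed 10–35 V. After ≥1 h equilibration, a cumulative clonidine curve (twitch inhibition) was run, then 30 min antagonist and a second curve. Time-matched controls were run. pA2 came from Schild plots (slope constrained to −1), three antagonist concentrations ×5, or van Rossum for two concentrations.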

[3] = molecular target: T2, Adrenergic receptor alpha-1 (Rattus norvegicus, UniProt P15823+P23944+P43140); assay: Compound evaluated for antagonist activity to alpha-1 adrenergic receptor in a competitive assay against norepinephrine in rat vas deferences; format: functional
T2 sequence (P15823 whole entry): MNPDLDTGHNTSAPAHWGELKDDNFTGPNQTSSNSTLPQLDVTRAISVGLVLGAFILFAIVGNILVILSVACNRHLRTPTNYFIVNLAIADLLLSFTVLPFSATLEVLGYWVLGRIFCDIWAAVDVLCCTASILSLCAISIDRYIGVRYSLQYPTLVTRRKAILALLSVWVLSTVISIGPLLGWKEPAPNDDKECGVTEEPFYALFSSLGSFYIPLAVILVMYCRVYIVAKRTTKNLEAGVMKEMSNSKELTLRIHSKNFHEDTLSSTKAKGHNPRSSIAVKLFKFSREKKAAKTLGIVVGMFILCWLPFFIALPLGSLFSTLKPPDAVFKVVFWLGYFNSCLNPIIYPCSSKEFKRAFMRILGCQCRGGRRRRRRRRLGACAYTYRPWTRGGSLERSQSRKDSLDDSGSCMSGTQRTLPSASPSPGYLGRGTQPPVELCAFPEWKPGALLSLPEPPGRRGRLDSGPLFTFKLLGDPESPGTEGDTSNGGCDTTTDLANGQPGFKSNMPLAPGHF
T2 sequence (P23944 whole entry): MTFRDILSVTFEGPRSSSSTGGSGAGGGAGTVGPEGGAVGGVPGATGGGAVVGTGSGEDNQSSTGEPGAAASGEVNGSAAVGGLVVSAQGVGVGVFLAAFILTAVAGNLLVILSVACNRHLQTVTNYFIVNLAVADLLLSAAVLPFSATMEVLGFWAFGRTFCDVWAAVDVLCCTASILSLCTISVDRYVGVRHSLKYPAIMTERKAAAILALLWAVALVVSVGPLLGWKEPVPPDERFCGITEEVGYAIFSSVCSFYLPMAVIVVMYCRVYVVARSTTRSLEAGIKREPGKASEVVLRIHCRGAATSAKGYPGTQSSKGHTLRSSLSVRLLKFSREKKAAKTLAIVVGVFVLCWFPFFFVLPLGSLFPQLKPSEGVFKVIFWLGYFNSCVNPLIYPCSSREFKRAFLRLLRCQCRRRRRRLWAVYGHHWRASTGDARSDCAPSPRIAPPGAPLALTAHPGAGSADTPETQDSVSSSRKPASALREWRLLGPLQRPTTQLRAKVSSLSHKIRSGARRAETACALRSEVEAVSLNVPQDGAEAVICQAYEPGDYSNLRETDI
T2 sequence (P43140 whole entry): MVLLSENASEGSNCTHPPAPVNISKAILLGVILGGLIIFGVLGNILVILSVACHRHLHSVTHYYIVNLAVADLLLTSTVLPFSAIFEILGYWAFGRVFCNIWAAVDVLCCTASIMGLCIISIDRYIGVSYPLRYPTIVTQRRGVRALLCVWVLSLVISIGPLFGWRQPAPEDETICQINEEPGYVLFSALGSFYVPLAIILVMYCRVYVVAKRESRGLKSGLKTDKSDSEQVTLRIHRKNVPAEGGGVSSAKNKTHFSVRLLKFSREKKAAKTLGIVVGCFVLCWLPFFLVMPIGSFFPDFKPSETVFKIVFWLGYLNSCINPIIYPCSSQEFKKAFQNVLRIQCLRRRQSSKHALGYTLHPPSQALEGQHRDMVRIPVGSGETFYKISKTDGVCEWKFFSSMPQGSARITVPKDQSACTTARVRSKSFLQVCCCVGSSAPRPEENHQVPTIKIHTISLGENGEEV
In short: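 Epididymal portion (14 mm) of male albino rat (175–200 g) vas deferens in Krebs with propranolol 1 μM and cocaine 10 μM, tension 0.4 g, equilibrated ≥1 h. Cumulative norepinephrine contraction curves: the first was discarded and the second was the control. A third curve followed 30 min antagonist incubation. Responses were taken as % of control maximum, corrected by untreated time-controls. Dose ratios at EC50 (three concentrations ×5) gave Schild pA2 with slope constrained to −1.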

[4] = molecular target: T2, Adrenergic receptor alpha-1; assay: Antagonist activity for Alpha-1 adrenergic receptor against norepinephrine in rat vas deferences; format: functional
[5] = molecular target: T1, Adrenergic receptor alpha-2; assay: Compound evaluated for antagonist activity to Alpha-2 adrenergic receptor in a competitive assay against clonidine in rat vas deferences; format: functional; in short: as §1
[6] = molecular target: T1, Adrenergic receptor alpha-2; assay: Antagonist activity for Alpha-2 adrenergic receptor against clonidine in rat vas deferences; format: functional
Rattus norvegicus = organism: Rattus norvegicus; assay: Compound was tested for its effect in reducing the mean blood pressure after 2 min in male wistar rats; format: functional
In short: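 Male Wistar rats (400–490 g) under equithesin (3 mL/kg, then 0.8 mL/kg ip, with supplements every 90–120 min). Dosing was a single pulse iv injection into the jugular vein of 100 μg/kg in 30 μL, flushed with 100 μL saline, after a vehicle-only control. Carotid mean arterial pressure was followed over time as % decrease, given as mean ± SE, with paired t test.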

Row | Structure (SMILES) | pA2 [4] | pA2 [6] | further results
1 | COc1cc2nc(NCCCCCCNC(=O)c3ccco3)nc(N)c2cc1OC |  |  | Ratio [1]: 2340; pA2 [2]: 4.51; pA2 [3]: 7.88
2 | COc1cc2nc(NCCCCCNC(=O)c3ccco3)nc(N)c2cc1OC |  |  | Ratio [1]: 513; pA2 [2]: 5.01; pA2 [3]: 7.72
3 | COc1cc2nc(N(C)CCNC(=O)c3ccco3)nc(N)c2cc1OC | 8.03 |  | pA2 [5]: 5.2
4 | COc1cc2nc(N(C)CCCCCCN(C)C(=O)c3ccco3)nc(N)c2cc1OC | 8.93 | 6.84 | Reduction (Rattus norvegicus): 57.5%
5 | COc1cc2nc(N(C)CCCCCN(C)C(=O)c3ccco3)nc(N)c2cc1OC | 8.83 | 6.68 | 
6 | COc1cc2nc(NCCCCCCCNC(=O)c3ccco3)nc(N)c2cc1OC | 7.54 | 5.04 | 
7 | COc1cc2nc(N(C)CCN(C)C(=O)c3ccco3)nc(N)c2cc1OC | 6.7 | 5.52 | 
8 | COc1cc2nc(NCCNC(=O)c3ccco3)nc(N)c2cc1OC | 8.28 | 5.37 | 
9 | COc1cc2nc(NCCCCNC(=O)c3ccco3)nc(N)c2cc1OC |  |  | Ratio [1]: 170; pA2 [2]: 6.03; pA2 [3]: 8.25
10 | COc1cc2nc(NCCCCCCN(C)C(=O)c3ccco3)nc(N)c2cc1OC | 8.17 | 5.76 | 
11 | COc1cc2nc(N(C)CCCCCCCN(C)C(=O)c3ccco3)nc(N)c2cc1OC | 8.6 | 6.55 | 
12 | COc1cc2nc(N(C)CCCCCCNC(=O)c3ccco3)nc(N)c2cc1OC | 8.53 | 5.98 | 
13 | COc1cc2nc(N(C)CCCCCCCCN(C)C(=O)c3ccco3)nc(N)c2cc1OC | 8.1 | 6.31 | 
14 | COc1cc2nc(N(C)CCCN(C)C(=O)c3ccco3)nc(N)c2cc1OC | 7.41 | 6.45 | 
15 | COc1cc2nc(N(C)CCCCN(C)C(=O)c3ccco3)nc(N)c2cc1OC | 8.15 | 6.5 | 
16 | COc1cc2nc(NCCCCCCCCNC(=O)c3ccco3)nc(N)c2cc1OC | 7.22 | 4.78 | 
17 | COc1cc2nc(NCCCNC(=O)c3ccco3)nc(N)c2cc1OC |  |  | Ratio [1]: 105; pA2 [2]: 5.99; pA2 [3]: 8.01
18 | COc1cc2nc(N3CCN(C(=O)c4ccco4)CC3)nc(N)c2cc1OC [PRAZOSIN] |  |  | Reduction (Rattus norvegicus): 38.5%
